Source: ChEMBL document CHEMBL1147030, “N-thiolated beta-lactams: Studies on the mode of action and identification of a primary cellular target in Staphylococcus aureus” (2007)
Active and inactive are the calls of the source. The calls are words filed in the database; no cut-off is given here.

Columns and labels:
[1] = test system: Staphylococcus aureus; test: Growth inhibition against penicillin-susceptible Staphylococcus ATCC 25923 aureus after 24 hrs; type: functional, organism-based
How it was run: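 Well-diffusion plate: 10^8 suspension in PBS pH 7.4 swabbed on TSA; 6-mm wells loaded with 20 μg compound (from 1 mg/mL DMSO stock), penicillin G 20 μg as comparator; 37°C, 24 h; growth-inhibition zones read.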

[2] = test system: Staphylococcus aureus; test: Inhibition of cell wall biosynthesis in Staphylococcus aureus assessed as cytoplasmic membrane rupture; type: functional, organism-based
How it was run: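 S. aureus ATCC 25923 lawns on TSA with 6-mm paper discs carrying 20 μg compound or penicillin G. SEM: after 24 h at 37°C, agar at the edge of inhibition zones cut out, glutaraldehyde-osmium fixed, gold/palladium coated, imaged for cell morphology. Light microscopy: after 4–5 h, cells lifted onto coverslips from zones, Gram-stained (safranin counterstain), viewed bright-field.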

[3] = test system: Staphylococcus aureus; test: Effect on DNA replication in Staphylococcus aureus ATCC 25923 assessed as inhibition of [3H]thymidine utilization after 30 mins relative to control; type: functional; parameters: scale not given: the % may be the effect or the level left
How it was run: (§1)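 Early log-phase cells in Luria Broth labelled with 3 μCi [methyl-3H]thymidine (DNA) or 3 μCi [5-3H]uridine (RNA), with or without drug at twice the MIC; ciprofloxacin (DNA) or rifampicin (RNA) as reference inhibitors, DMSO control. 50 μL samples taken at 5, 10, 20, 30, 45, 60 min into ice-cold 10% TCA; precipitated radioactivity by liquid scintillation, expressed relative to untreated control.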

[4] = test system: Staphylococcus aureus; test: Growth inhibition against methicillin-susceptible Staphylococcus aureus ATCC 25923 after 2 hrs by agar dilution; type: functional, organism-based
[5] = test system: Staphylococcus aureus; test: Growth inhibition against […] Staphylococcus aureus ATCC 25923 after 2 hrs by agar dilution; type: functional, organism-based
How it was run: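 Log-phase overnight culture inoculated at 10^6 cfu/mL into fresh Mueller-Hinton broth and shaken 1 hr at 35°C. Compound in DMSO then added at 1, 5 or 10 times the MIC, with MIC set by agar dilution in Mueller-Hinton II agar read after 24 hr at 37°C. Growth was followed by viable counts from plated dilutions (colonies counted after 24 hr) and OD 630 nm.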

[6] = test system: Escherichia coli; test: Effect on pBR322 fragmentation at 5 to 100 uM after 24 hrs by agarose gel electrophoresis; type: functional
How it was run: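 Supercoiled pBR322 (0.5 μg) in 50 mM sodium phosphate, pH 7.4, treated with 5–100 μM compound (added in DMSO; DMSO-only lane as control), 37°C for 24 h. Aliquots run on 1.2% agarose/TAE gel with ethidium bromide at 80 V/10 cm for 2.5 h, UV visualization of single- and double-strand breakage.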

[7] = test system: Staphylococcus aureus; test: Effect on RNA transcription in Staphylococcus aureus ATCC 25923 assessed as [3H]uridine incorporation after 20 mins relative to control; type: functional; how it was run: as §1
[8] = test system: Staphylococcus aureus; test: Effect on fatty acid biosynthesis in Staphylococcus aureus RN4220 assessed as [3H]acetate uptake relative to control; type: functional, organism-based
How it was run: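 Strain RN4220 grown at 37 °C to A600 0.11 (1.3 x 10^7 cfu/mL), split into 5 mL tubes; drug added at 1x or 2x MIC (final DMSO 2%), penicillin G 2xMIC and no-drug controls. After 5 min, 3H-acetate added (4 μCi/mL); 0.8 mL aliquots at 15, 30, 45, 60 min extracted with chloroform/methanol; uptake compared with controls.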

Compound: CC1(C)S[C@@H]2[C@H](NC(=O)Cc3ccccc3)C(=O)N2[C@H]1C(=O)O
- Activity [1]: inactive
- Activity [2]: Active

Compound: O=C(O)c1cn(C2CC2)c2cc(N3CCNCC3)c(F)cc2c1=O [CIPROFLOXACIN]
- Activity [3]: 65%

Compound: CO[C@H]1C(=O)N(SC)[C@H]1c1ccccc1Cl
- Activity [4]: Active
- Activity [5]: Active
- Activity [1]: Active
- Activity [2]: inactive
- Activity [6]: inactive
- Activity [3]: >90%
- Activity [7]: 80%
- Activity [8]: Active

Compound: CO[C@H]1/C=C/O[C@@]2(C)Oc3c(C)c(O)c4c(O)c(c(/C=N/N5CCN(C)CC5)c(O)c4c3C2=O)NC(=O)/C(C)=C\C=C\[C@H](C)[C@H](O)[C@@H](C)[C@@H](O)[C@@H](C)[C@H](OC(C)=O)[C@@H]1C [RIFAMPIN]
- Activity [7]: <20%
